Assay results taken from ChEMBL document CHEMBL5674880 (PLoS One, 2018).
Values belong to the compound of their own block, whether it stands above or below them.

Legend:
Format in all cases: functional, cell-based
UMUC3 = assay: Antiproliferative activity against human UM-UC-3 cells after 10 days; conditions: UMUC3, 240 h
MEG-01 = assay: Antiproliferative activity against human MEG-01 cells after 10 days; conditions: MEG-01, 240 h
In short: (§1)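 Broad cancer cell line panel (Eurofins Oncopanel, about 240 lines; mycoplasma negative, STR verified) grown in 2D culture and exposed to compound in a 10-day proliferation assay. The top concentration was 10 μM for the SMYD2 inhibitor series and 25 μM for the SMYD3 inhibitor. The proliferative IC50 is taken from concentration-response data, each value the mean of three biological replicates.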

SK-MEL3 = assay: Antiproliferative activity against human SK-MEL3 cells after 10 days; conditions: SK-MEL3, 240 h
Ramos = assay: Antiproliferative activity against human Ramos cells after 10 days; conditions: 240 h
CRO-AP2 = assay: Antiproliferative activity against human CRO-AP2 cells after 10 days; conditions: CRO-AP2, 240 h
In short: (§2)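 10-day 2D proliferation screen of a broad cancer cell panel (about 240 lines, Eurofins Oncopanel). All lines were mycoplasma negative and STR verified. Compounds were dosed up to a top concentration of 10 μM or 25 μM, depending on the inhibitor. Anti-proliferative IC50 values are the average of three biological replicates.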

HOS = assay: Antiproliferative activity against human HOS cells after 10 days; conditions: 240 h; in short: as §2
MDA-MB-231 = assay: Antiproliferative activity against human MDA-MB-231 cells after 10 days; conditions: MDA-MB-231, 240 h; in short: as §1
HuCCT-1 = assay: Antiproliferative activity against human HuCCT-1 cells after 10 days; conditions: HuCCT-1, 240 h; in short: as §2
SNU-423 = assay: Antiproliferative activity against human SNU-423 cells after 10 days; conditions: SNU-423, 240 h
Hs 695T = assay: Antiproliferative activity against human Hs 695T cells after 10 days; conditions: 240 h; in short: as §2
SK-OV-3 = assay: Antiproliferative activity against human SK-OV-3 cells after 10 days; conditions: SK-OV-3, 240 h
ST486 = assay: Antiproliferative activity against human ST486 cells after 10 days; conditions: ST486, 240 h
SCC-25 = assay: Antiproliferative activity against human SCC-25 cells after 10 days; conditions: SCC-25, 240 h
RKO = assay: Antiproliferative activity against human RKO cells after 10 days; conditions: 240 h; in short: as §1
SCC-4 = assay: Antiproliferative activity against human SCC-4 cells after 10 days; conditions: SCC-4, 240 h
RL95-2 = assay: Antiproliferative activity against human RL95-2 cells after 10 days; conditions: RL95-2, 240 h
A-375 = assay: Antiproliferative activity against human A-375 cells after 10 days; conditions: A-375, 240 h
In short: (§3)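 Tested as part of a 240-line cancer cell panel (Eurofins Oncopanel); all lines were mycoplasma-negative and STR-verified. Cells were exposed to a compound concentration series in 2D culture for 10 days. The highest concentration was 10 μM or 25 μM, depending on the inhibitor. Antiproliferative IC50 was derived from the mean of three biological replicates.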

DK-MG = assay: Antiproliferative activity against human DK-MG cells after 10 days; conditions: 240 h; in short: as §2
SiHa = assay: Antiproliferative activity against human SiHa cells after 10 days; conditions: 240 h
[1] = Antiproliferative activity against human BC1 cells after 10 days; conditions: BC1, 240 h; in short: as §3
[2] = Antiproliferative activity against human RKOAS451 cells after 10 days; conditions: RKOAS451, 240 h; in short: as §1
Calu-1 = assay: Antiproliferative activity against human Calu-1 cells after 10 days; conditions: Calu-1, 240 h; in short: as §2
NCI-H69 = assay: Antiproliferative activity against human NCI-H69 cells after 10 days; conditions: NCI-H69, 240 h; in short: as §1
[3] = Antiproliferative activity against human SKO-007 cells after 10 days; conditions: SKO-007, 240 h
HT-1376 = assay: Antiproliferative activity against human HT-1376 cells after 10 days; conditions: HT-1376, 240 h; in short: as §2
HepG2 = assay: Antiproliferative activity against human HepG2 cells after 10 days; conditions: HepG2, 240 h; in short: as §2
DLD-1 = assay: Antiproliferative activity against human DLD-1 cells after 10 days; conditions: DLD-1, 240 h; in short: as §2
CHL-1 = assay: Antiproliferative activity against human CHL-1 cells after 10 days; conditions: CHL-1, 240 h; in short: as §3
CCF-STTG1 = assay: Antiproliferative activity against human CCF-STTG1 cells after 10 days; conditions: CCF-STTG1, 240 h
In short: (§4)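 Cell lines run in the Eurofins Oncopanel broad cancer panel, all mycoplasma-negative and STR-verified. Cells were exposed to a compound concentration series in a 10-day proliferation assay, and an anti-proliferative IC50 was derived. Values are the mean of three biological replicates.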

HEL 92.1.7 = assay: Antiproliferative activity against human HEL 92.1.7 cells after 10 days; conditions: HEL 92.1.7, 240 h; in short: as §2
J-RT3-T3-5 = assay: Antiproliferative activity against human J-RT3-T3-5 cells after 10 days; conditions: J-RT3-T3-5, 240 h; in short: as §1
SW-620 = assay: Antiproliferative activity against human SW620 cells after 10 days; conditions: SW-620, 240 h
[4] = Antiproliferative activity against human KPL-1 cells after 10 days; conditions: KPL-1, 240 h; in short: as §1
LS-1034 = assay: Antiproliferative activity against human LS1034 cells after 10 days; conditions: LS-1034, 240 h; in short: as §1
SW1417 = assay: Antiproliferative activity against human SW1417 cells after 10 days; conditions: SW1417, 240 h
A204 = assay: Antiproliferative activity against human A204 cells after 10 days; conditions: A204, 240 h; in short: as §3
COLO-320-HSR = assay: Antiproliferative activity against human COLO 320HSR cells after 10 days; conditions: 240 h; in short: as §3
SW1463 = assay: Antiproliferative activity against human SW1463 cells after 10 days; conditions: SW1463, 240 h
[5] = Antiproliferative activity against human SK-N-BE(2)-C cells after 10 days; conditions: 240 h
TCC-SUP = assay: Antiproliferative activity against human TCC-SUP cells after 10 days; conditions: 240 h
SNB-19 = assay: Antiproliferative activity against human SNB-19 cells after 10 days; conditions: SNB-19, 240 h
SW872 = assay: Antiproliferative activity against human SW872 cells after 10 days; conditions: SW872, 240 h
DoTc2-4510 = assay: Antiproliferative activity against human DoTc2-4510 cells after 10 days; conditions: DoTc2-4510, 240 h; in short: as §2
PANC-1 = assay: Antiproliferative activity against human PANC-1 cells after 10 days; conditions: PANC-1, 240 h; in short: as §1
A 172 = assay: Antiproliferative activity against human A-172 cells after 10 days; conditions: A 172, 240 h; in short: as §3
MG-63 = assay: Antiproliferative activity against human MG-63 cells after 10 days; conditions: MG-63, 240 h; in short: as §1
BT-474 = assay: Antiproliferative activity against human BT-474 cells after 10 days; conditions: BT-474, 240 h; in short: as §3
MDA-MB-453 = assay: Antiproliferative activity against human MDA-MB-453 cells after 10 days; conditions: MDA-MB-453, 240 h; in short: as §4

IC50 (SK-MEL3): 1.39 µM
IC50 (Ramos): 1.04 µM
IC50 (MDA-MB-231): 1.07 µM
IC50 (SNU-423): 1.11 µM
IC50 (SK-OV-3): 2.95 µM
IC50 (A-375): 1.91 µM
IC50 (Calu-1): 2.85 µM
IC50 (NCI-H69): 2.74 µM
IC50 (HT-1376): 2.35 µM
IC50 (HepG2): 2.35 µM
IC50 (DLD-1): 3.4 µM
IC50 (SW-620): 3.08 µM
IC50 (SW1417): 3.23 µM
IC50 (COLO-320-HSR): 2.74 µM
IC50 (SW1463): 3.06 µM
IC50 (SW872): 2.53 µM
IC50 (PANC-1): 2.87 µM
IC50 (BT-474): 2.94 µM
IC50 (MDA-MB-453): 1.5 µM
SMILES: Cc1cn(CCN2CCN(c3ccccc3-c3cc(C#N)cc(C(=O)NCCCN4CCCC4)c3)CC2)c2ccccc12
IC50 (UMUC3): 2.91 µM
IC50 (MEG-01): 1.28 µM
IC50 (CRO-AP2): 2.26 µM
IC50 (HOS): 2.13 µM
IC50 (HuCCT-1): 1.24 µM
IC50 (Hs 695T): 6.65 µM
IC50 (ST486): 0.955 µM
IC50 (SCC-25): 2.52 µM
IC50 (RKO): 1.04 µM
IC50 (SCC-4): 3.59 µM
IC50 (RL95-2): 1.29 µM
IC50 (DK-MG): 6.42 µM
IC50 (SiHa): 3.26 µM
IC50 [1]: 3.65 µM
IC50 [2]: 1.11 µM
IC50 [3]: 0.855 µM
IC50 (CHL-1): 2.57 µM
IC50 (CCF-STTG1): 5.82 µM
IC50 (HEL 92.1.7): 3.53 µM
IC50 (J-RT3-T3-5): 1.18 µM
IC50 [4]: 3.43 µM
IC50 (LS-1034): 2.9 µM
IC50 (A204): 1.35 µM
IC50 [5]: 3.31 µM
IC50 (TCC-SUP): 2.26 µM
IC50 (SNB-19): 2.52 µM
IC50 (DoTc2-4510): 1.07 µM
IC50 (A 172): 1.96 µM
IC50 (MG-63): 6.12 µM

IC50 (SK-MEL3): > 10 µM
IC50 (Ramos): > 10 µM
IC50 (MDA-MB-231): > 10 µM
IC50 (SNU-423): > 10 µM
IC50 (SK-OV-3): > 10 µM
IC50 (A-375): > 10 µM
IC50 (Calu-1): > 10 µM
IC50 (NCI-H69): > 10 µM
IC50 (HT-1376): > 10 µM
IC50 (HepG2): > 10 µM
IC50 (DLD-1): > 10 µM
IC50 (SW-620): > 10 µM
IC50 (SW1417): > 10 µM
IC50 (COLO-320-HSR): > 10 µM
IC50 (SW1463): > 10 µM
IC50 (SW872): > 10 µM
IC50 (PANC-1): > 10 µM
IC50 (BT-474): > 10 µM
IC50 (MDA-MB-453): > 10 µM
SMILES: O=C(NC1CN(Cc2cnn(Cc3ccccc3)c2)C1)c1cn(C2CC2)nn1
IC50 (UMUC3): > 10 µM
IC50 (MEG-01): > 10 µM
IC50 (CRO-AP2): 0.075 µM
IC50 (HOS): > 10 µM
IC50 (HuCCT-1): > 10 µM
IC50 (Hs 695T): > 10 µM
IC50 (ST486): > 10 µM
IC50 (SCC-25): > 10 µM
IC50 (RKO): > 10 µM
IC50 (SCC-4): > 10 µM
IC50 (RL95-2): > 10 µM
IC50 (DK-MG): > 10 µM
IC50 (SiHa): > 10 µM
IC50 [1]: > 10 µM
IC50 [2]: > 10 µM
IC50 [3]: 0.168 µM
IC50 (CHL-1): > 10 µM
IC50 (CCF-STTG1): > 10 µM
IC50 (HEL 92.1.7): > 10 µM
IC50 (J-RT3-T3-5): 0.003 µM
IC50 [4]: > 10 µM
IC50 (LS-1034): > 10 µM
IC50 (A204): > 10 µM
IC50 [5]: > 10 µM
IC50 (TCC-SUP): > 10 µM
IC50 (SNB-19): > 10 µM
IC50 (DoTc2-4510): > 10 µM
IC50 (A 172): > 10 µM
IC50 (MG-63): > 10 µM
